Rows were chosen to be rich in hits. Some 3.1% of all compounds tested hit in one or more screens of this group.
UHRF1 MBD2 ctr = UHRF1 methylated DNA binding inhibitors, primary screen, counter-screen for MBD2 inhibitor project, biochemical, TR-FRET, human UHRF1, single concentration; E3 ubiquitin-protein ligase UHRF1 (Homo sapiens), Q96T88; inhibition, % at 4.4 µM; UHRF1 binding to methylated oligo; 0.75% of 370,000 active; AID 687016, 2013; in the data active = inhibition above about 21%;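 note: UHRF1 SRA domain binding a hemimethylated CpG hairpin DNA probe; 0% = median of test compound wells and 100% = reference inhibitor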
MBD2 inh = inhibitors of MBD2 binding to methylated DNA, primary screen, biochemical, TR-FRET, DNA-binding domain, human; Methyl-CpG-binding domain protein 2 (Homo sapiens), Q9UBB5; MBD2 binding to methylated oligonucleotide; inhibition, % at 4.4 µM; 0.31% of 370,000 active; in the data active = inhibition above about 13%
ATG4B inhibitor = ATG4B protease inhibitors, primary screen, biochemical, fluorescence, uHTS; ATG4B cleavage of LC3-PLA2, NBD-HPC fluorescence, 1 h; 0.51% of 340,000 active; Cysteine protease ATG4B (Homo sapiens), Q9Y4P1; inhibition, % at 8.33 µM; in the data active = inhibition above about 40%
Target sequence (Q9Y4P1 whole entry, looked up): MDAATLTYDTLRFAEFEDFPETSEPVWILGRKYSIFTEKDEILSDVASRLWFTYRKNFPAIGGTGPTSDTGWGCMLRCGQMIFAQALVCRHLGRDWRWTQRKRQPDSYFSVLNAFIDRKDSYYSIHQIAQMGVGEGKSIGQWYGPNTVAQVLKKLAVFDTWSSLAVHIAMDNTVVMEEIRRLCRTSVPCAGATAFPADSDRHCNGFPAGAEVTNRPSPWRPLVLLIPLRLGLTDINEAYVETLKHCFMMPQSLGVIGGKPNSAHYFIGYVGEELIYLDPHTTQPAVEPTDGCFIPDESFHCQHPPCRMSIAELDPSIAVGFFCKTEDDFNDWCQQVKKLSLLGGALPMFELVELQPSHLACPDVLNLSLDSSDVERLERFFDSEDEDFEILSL
CSN deneddyl inh = inhibitors of CSN-mediated cullin deneddylation, primary screen, biochemical, fluorescence polarization, uHTS | COP9 signalosome complex subunit 5 (Homo sapiens), Q92905 | Purified CSN, SCF-Nedd8-OG deneddylation | inhibition, % at 12.5 µM | 0.38% of 360,000 active;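 active = pattern-corrected inhibition above about 35%, with an unprinted fluorescence ratio check between 0.5 and 1.5, limit read from the data, passing the limit was not always enough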;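 note: 0% = enzyme with substrate and 100% = substrate without enzyme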
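Assay system: purified human Csn5 enzyme expressed in HEK293T cells; measure: % inhibition; also added: SCFSkp2-Nedd8OG substrate at 10 nM final; technique: fluorescence polarization; times: reaction 90 min, room temperature; medium: Tris buffer pH 7.5, NaCl, DTT, Tween-20, trehalose, ovalbumin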
LEDGF integ inh = blockers of LEDGF/p75-dependent integrase strand transfer – biochemical, TR-FRET, high throughput, primary screen; HIV-1 integrase (with human LEDGF/p75); TR-FRET IN-LEDGF/p75 DNA integration, Eu/Cy5; inhibition, % at 3.7 µM; 0.64% of 370,000 active;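 active = inhibition above the screen-wide mean plus 3 SD, cut at about 13% in these data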;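 note: signal is the Cy5 over europium emission ratio at 671 and 618 nm; 0% = plate median of compound wells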
rCAG binder = binders of r(CAG) RNA repeats, primary screen, biochemical, fluorescence; r(CAG) RNA repeat, TO-PRO-1 dye displacement fluorescence; inhibition, % at 3 µM; 1.3% of 370,000 active; AID 651821, 2012;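 active = inhibition above the plate cutoff, the mean of all test compounds on that plate plus 3 SD, cut at about 35% in these data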;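 note: 0% = DMSO alone and 100% = 100 µM mitoxantrone as full dye displacement; higher means more dye released from RNA so lower well fluorescence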
Starred values were filed as active, the others as inactive; x = no result shown; ! = not confirmed by another sample.

SMILES	UHRF1 MBD2 ctr	MBD2 inh	ATG4B inhibitor	CSN deneddyl inh	LEDGF integ inh	rCAG binder
COCCSc1nnc(NC(=O)c2ccc3c(c2)OCO3)s1	69*	0	3	10	-2	3
CCN1CCN(Cc2ccc(NC(=O)c3ccc(C)c(/C=C/c4cnc(Nc5cc(N6CCNCC6)nc(C)n5)cn4)c3)cc2C(F)(F)F)CC1	x	x	5	57*!	x	x
O=C(OCCCc1cc2ccccc2c(=O)o1)c1ccc(C(F)(F)F)cc1	-1	3	0	1	-3	-1
COc1ccc(CCN2C(=O)CCC2(C)c2nnnn2-c2c(C)cccc2C)cc1OC (stereo unspecified)	22*	7	x	-3	-3	0
CCCN(C)C[C@H]1Oc2cc(C#Cc3ccc(F)cc3)ccc2S(=O)(=O)N([C@H](C)CO)C[C@@H]1C	22*	14*	x	1	-5	6
CC(=O)Nc1ccc(N=Cc2c(O)c(C(=O)Nc3ccccc3)cc3ccccc23)cc1	0	4	30	x	3	13
CCOc1ccc(-n2c(COc3ccccc3)nnc2SCC(=O)Nc2ccc(OCc3ccccc3)cc2)cc1	3	2	x	x	4	10
O=C1c2ccccc2C(=O)N1Nc1ccccc1	1	4	0	2	2	-2
FC(F)(F)Oc1cccc(Cn2ccc3ccc(-c4ccc5ccn(Cc6cccc(OC(F)(F)F)c6)c5c4)cc32)c1	-5	-1	x	x	7	20
CCCCCCCC1CC(CSc2ncn[nH]2)OC1=O (stereo unspecified)	3	-2	-10	54*	0	-3
Cc1ccc(/C=C/S(=O)(=O)NCC(=O)OCC(=O)Nc2ccc(C(N)=O)cc2)cc1	23*	4	3	0	-1	8
COC(=O)[C@]12CCCCC=C1N(Cc1ccc(OC)cc1)C(=O)[C@@H]2CC(=O)N1CCOCC1	-1	-3	x	x	2	0
Cc1ccc(S(=O)(=O)N2C(c3ccc(Cl)c(Cl)c3)CC=C(C(=O)O)C2c2cccc(Cl)c2)cc1 (stereo unspecified)	0	1	x	5	2	12
O=C(NCc1ccco1)C1Cc2ccccc2CN1S(=O)(=O)c1ccccc1F (stereo unspecified)	12	-1	18	13	14*	22
O=C(OCC#CCSc1nnc(-c2cccc3ccccc23)o1)c1ccccc1	-2	-7	x	x	0	x
Nc1ccc2c(c1)C1(CCC2)NC(=O)NC1=O (stereo unspecified)	21*	9	x	3	1	1
COc1ccc([C@@H]2CC=C(C(=O)O)[C@H](c3ccccc3F)N2S(=O)(=O)c2ccc(C)cc2)cc1OC	-3	3	2	111	-3	32
N#Cc1c(N2C(=O)Nc3ccccc3N2O)sc2c1CCCC2	0	4	-1	-14	3	12
CCCCN(C(=O)c1ccc(Cl)c([N+](=O)[O-])c1)c1c(N)n(CCC)c(=O)[nH]c1=O	29*	0	-4	1	-1	1
Cc1cc2nc(-c3cccc(Br)c3)c(CC(C)(C)C)n2c(C)c1Br	0	-2	x	132*	-1	2
CCCCN(CCCC)c1nc2ccccc2nc1C(C#N)C(=O)NCCCOC (stereo unspecified)	0	-5	-16	99*	-1	0
COc1ccc(CNCC#Cc2ccccc2)c(OC)c1	3	5	x	x	0	5
CCCCCCCC(=O)N/N=C(\C)c1cccnc1	-3	-2	-9	58*	-1	-3
C=CCN1[C@@H](C)[C@H](c2ccccc2)Oc2cccc(N3CCCC(C)C3)c2S1(=O)=O (stereo partly specified)	23*	7	x	x	-1	2
COc1cc(OC)c2ccc(=O)oc2c1C(CCN1CCOCC1)c1ccc2c(c1)OCO2 (stereo unspecified)	26*	4	-7	0	1	5
SMILES	UHRF1 MBD2 ctr	MBD2 inh	ATG4B inhibitor	CSN deneddyl inh	LEDGF integ inh	rCAG binder
O=C(N/N=C/c1cccnc1)c1cccc(NC(=O)c2ccc(Cl)cc2)c1	x	x	-1	110*	x	x
C=CCN1C=C/C(=C\C=C(C#N)C#N)c2ccccc21	-4	-12	8	35*	-2	4
COC(=O)[C@]1(CNC(=O)Nc2ccc(C)c(Cl)c2)CC(=O)N(C)[C@@H]1c1ccccc1	5	2	x	x	3	2
CC(C)(C)Cc1c(-c2cccc(Cl)c2)nc2ccc(Cl)cn12	23*	7	x	6	0	10
S=C(NCc1ccco1)Nc1ccc(Br)cn1	-3	-4	2	-1	1	3
Cc1ccccc1C(=O)N(C)[C@H]1C[C@H]2c3[nH]c4c(-c5ccc6c(c5)OCO6)cccc4c3CCN2C[C@H]1[C@H](C)O	-3	-5	x	x	5	5
CC(C)(C)[C@@H]1C=C(C(=O)NC2CC2)O[C@H](OCc2ccc(CO)cc2)C1	37*	7	-7	-2	0	-8
CCN(CC)CC(C)OC(=O)COc1ccc(OC)cc1 (stereo unspecified)	24*	-3	-7	-4	3	-1
COc1ccc(-c2nc3c(c(=O)c4ccccc4n3C)c(=O)n2Cc2ccccc2)cc1	0	-3	-5	3	1	1
O=C(CCc1nc2ccccc2c(=O)[nH]1)Nc1cc(Cl)ccc1N1CCCC1	32*	3	-7	5	-5	2
Cc1[nH]c2ccccc2c1SCC(=O)N1CCC(C)CC1	25*	2	-2	1	-1	-6

From PubChem
